This assay has as its system Plasmodium berghei. The assay can be described thus: Antimalarial activity as survivor numbers at day 60 for drug-sensitive Plasmodium berghei infected mice (Mus musculus) after 72 hr. The format is functional. The essentials:
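Normal drug-sensitive P. berghei infection in mice. A single subcutaneous dose was given 72 h postinfection, dissolved or suspended in sesame or peanut oil. Groups were five animals (ten where indicated). Mice alive at 60 days postinfection were counted as "cured", without subinoculation confirmation. Toxic deaths on days 2–5 were recorded separately.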

Regarding `Nc1nc(N)c2cc(S(=O)(=O)c3ccc4ccccc4c3)ccc2n1`, the survivors at day 60 was 5.

These data come from ChEMBL document CHEMBL1122803, “Folate antagonists. 22. Antimalarial and antibacterial effects of 2,4-diamino-6-quinazolinesulfonamides” (1984).
